Active and inactive are the calls of the source. The rule behind the calls is not given here. Bridge positions count the residues as written; N and C are the ends. Peptide text beside a SMILES is read from it.
Tests used:
[1] = target: Alpha-synuclein (Homo sapiens) (UniProt P37840); experiment: Inhibition of alpha-synuclein-mediated dopaminergic neurodegeneration in Caenorhabditis elegans transfected with human alpha-synuclein
How it was run: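 Age-synchronized transgenic worms expressing α-syn and GFP from the Pdat-1 promoter in DA neurons, with extrachromosomal mCP arrays; three independent lines per strain. Six anterior DA neurons (4 CEP, 2 ADE) scored at day 7 on 2% agarose pads with 2 mM levamisole, by epifluorescence. An animal with any dendrite, axon or cell body loss counted as degenerating. 30 worms per trial, three trials per line.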

[2] = target: Huntingtin (Homo sapiens) (UniProt P42858); experiment: Inhibition of huntingtin-mediated toxicity in yeast transfected with human huntingtin by spotting assay
Chain of Huntingtin (Homo sapiens) (P42858 whole entry): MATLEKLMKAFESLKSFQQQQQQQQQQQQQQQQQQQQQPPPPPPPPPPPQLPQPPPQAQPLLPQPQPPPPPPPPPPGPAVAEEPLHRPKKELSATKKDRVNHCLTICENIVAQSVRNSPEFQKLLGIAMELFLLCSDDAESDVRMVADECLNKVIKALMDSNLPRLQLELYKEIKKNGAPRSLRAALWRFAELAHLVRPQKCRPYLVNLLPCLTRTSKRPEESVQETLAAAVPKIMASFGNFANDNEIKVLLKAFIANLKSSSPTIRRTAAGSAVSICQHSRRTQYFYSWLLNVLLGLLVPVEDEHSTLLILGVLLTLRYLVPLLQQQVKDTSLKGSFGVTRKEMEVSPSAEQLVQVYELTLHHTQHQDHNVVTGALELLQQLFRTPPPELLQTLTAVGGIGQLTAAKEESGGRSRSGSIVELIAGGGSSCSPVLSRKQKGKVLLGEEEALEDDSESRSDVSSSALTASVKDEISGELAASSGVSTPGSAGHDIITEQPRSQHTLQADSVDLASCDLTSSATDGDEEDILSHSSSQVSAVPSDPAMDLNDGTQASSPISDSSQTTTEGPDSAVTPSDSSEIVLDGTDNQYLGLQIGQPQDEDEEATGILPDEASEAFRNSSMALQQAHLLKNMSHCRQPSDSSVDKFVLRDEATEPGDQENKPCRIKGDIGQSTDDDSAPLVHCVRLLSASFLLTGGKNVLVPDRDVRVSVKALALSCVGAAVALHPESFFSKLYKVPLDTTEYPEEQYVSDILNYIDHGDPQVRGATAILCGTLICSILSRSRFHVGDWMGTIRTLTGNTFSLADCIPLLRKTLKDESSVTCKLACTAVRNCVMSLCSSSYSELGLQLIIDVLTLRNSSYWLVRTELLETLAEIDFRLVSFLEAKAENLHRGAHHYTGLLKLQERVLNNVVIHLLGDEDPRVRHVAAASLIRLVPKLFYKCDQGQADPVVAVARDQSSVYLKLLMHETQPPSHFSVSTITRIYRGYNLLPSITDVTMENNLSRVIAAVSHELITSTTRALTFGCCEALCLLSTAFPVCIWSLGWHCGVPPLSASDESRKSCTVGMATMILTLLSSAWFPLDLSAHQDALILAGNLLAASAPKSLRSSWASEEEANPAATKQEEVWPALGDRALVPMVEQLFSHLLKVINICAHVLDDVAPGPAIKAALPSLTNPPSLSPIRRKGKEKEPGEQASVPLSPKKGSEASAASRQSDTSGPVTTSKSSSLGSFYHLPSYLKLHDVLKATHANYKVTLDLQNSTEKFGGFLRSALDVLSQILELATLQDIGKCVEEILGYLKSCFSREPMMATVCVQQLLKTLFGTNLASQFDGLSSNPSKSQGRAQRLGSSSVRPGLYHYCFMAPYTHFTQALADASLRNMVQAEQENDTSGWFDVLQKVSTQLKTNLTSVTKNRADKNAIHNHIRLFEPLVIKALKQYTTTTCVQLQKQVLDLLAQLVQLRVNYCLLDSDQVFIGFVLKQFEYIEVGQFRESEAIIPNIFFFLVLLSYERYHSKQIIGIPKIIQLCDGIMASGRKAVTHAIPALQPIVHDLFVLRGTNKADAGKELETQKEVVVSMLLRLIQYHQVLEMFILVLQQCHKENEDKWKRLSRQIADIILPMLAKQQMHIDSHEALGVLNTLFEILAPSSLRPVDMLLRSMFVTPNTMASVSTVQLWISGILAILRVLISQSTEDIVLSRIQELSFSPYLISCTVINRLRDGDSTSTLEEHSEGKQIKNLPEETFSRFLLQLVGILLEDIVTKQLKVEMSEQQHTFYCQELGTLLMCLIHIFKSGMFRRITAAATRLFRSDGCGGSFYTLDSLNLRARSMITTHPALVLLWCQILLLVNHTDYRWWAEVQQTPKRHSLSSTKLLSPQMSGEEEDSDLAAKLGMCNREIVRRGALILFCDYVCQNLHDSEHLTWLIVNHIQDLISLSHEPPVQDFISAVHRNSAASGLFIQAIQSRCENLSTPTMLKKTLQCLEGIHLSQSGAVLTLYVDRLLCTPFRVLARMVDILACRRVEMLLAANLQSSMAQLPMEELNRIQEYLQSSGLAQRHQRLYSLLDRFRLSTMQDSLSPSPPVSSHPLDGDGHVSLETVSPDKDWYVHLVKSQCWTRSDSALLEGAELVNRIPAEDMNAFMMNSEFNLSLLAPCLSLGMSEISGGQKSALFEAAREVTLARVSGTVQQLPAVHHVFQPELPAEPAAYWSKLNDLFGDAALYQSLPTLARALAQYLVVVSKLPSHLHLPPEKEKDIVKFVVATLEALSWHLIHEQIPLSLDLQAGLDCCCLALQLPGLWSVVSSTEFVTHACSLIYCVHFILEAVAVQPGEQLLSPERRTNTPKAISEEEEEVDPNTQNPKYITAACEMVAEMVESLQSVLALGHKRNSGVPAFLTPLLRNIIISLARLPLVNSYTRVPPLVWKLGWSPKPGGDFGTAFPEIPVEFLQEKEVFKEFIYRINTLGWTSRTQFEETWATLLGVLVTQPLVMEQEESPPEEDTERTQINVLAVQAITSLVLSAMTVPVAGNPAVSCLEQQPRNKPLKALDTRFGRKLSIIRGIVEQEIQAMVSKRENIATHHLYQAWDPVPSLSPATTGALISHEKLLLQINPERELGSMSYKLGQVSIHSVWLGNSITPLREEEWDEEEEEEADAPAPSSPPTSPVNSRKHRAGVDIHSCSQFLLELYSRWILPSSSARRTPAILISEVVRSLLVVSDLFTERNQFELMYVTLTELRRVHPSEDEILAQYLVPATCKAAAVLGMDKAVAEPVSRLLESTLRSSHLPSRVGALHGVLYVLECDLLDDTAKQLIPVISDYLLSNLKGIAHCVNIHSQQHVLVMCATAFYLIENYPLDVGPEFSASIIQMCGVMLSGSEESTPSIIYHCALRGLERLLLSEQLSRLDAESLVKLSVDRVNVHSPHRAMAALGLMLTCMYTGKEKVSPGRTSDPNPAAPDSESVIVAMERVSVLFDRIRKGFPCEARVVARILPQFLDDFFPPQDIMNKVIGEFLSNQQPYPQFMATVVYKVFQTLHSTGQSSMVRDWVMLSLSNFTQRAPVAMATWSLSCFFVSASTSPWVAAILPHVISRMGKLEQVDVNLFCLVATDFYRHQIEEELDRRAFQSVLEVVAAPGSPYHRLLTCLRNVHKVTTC

[3] = target: Alpha-synuclein (Homo sapiens) (UniProt P37840); experiment: Inhibition of alpha-synuclein-mediated toxicity in yeast transfected with human alpha-synuclein by spotting assay
How it was run: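 Haploid W303 IntTox strain carrying integrated GAL1-driven human α-syn-YFP, transformed with CP plasmids by lithium acetate heat shock. At least three independent transformants tested. Cells serially diluted and plated on galactose medium to induce α-syn, then growth scored.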

[4] = target: Alpha-synuclein (Homo sapiens) (UniProt P37840); experiment: Inhibition of human alpha-synuclein-mediated accumulation of stalled vesicle pools in yeast transfected with human alpha-synuclein after 8 to 12 hrs by electron microscopy
Saccharomyces cerevisiae = experiment: Effect on lacZ expression in yeast after 36 to 48 hrs by Gal1 reporter gene assay; format: functional, organism-based
How it was run: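 GAL1::LacZ yeast (freshly integrated) grown on galactose plates; single colonies picked at 36–48 h, washed, normalized to OD600 0.4–0.8. CPRG substrate buffer (100 mM HEPES pH 7.25, 150 mM NaCl, 0.5% SDS, 0.75 mg/mL CPRG) added, shaken 30–120 min at room temperature. Absorbance read at 578 nm and corrected for yeast optical density.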

Compound	inhibition [1]	Activity [4]	percent of animals without neurodegeneration [1]	Activity [2]	inhibition [3]	Activity (Saccharomyces cerevisiae)
CC(C)[C@H](NC(=O)[C@H](CCCNC(=N)N)NC(=O)[C@@H](NC(=O)[C@H](CO)NC(=O)[C@H](CS)NC(=O)[C@H](Cc1c[nH]c2ccccc12)NC(=O)[C@@H]1CCCN1C(=O)[C@H](C)N)[C@@H](C)O)C(=O)O (H-APWCSTRV-OH)	inactive	–	–	–	–	–
CC(C)[C@H](NC(=O)[C@H](CCCNC(=N)N)NC(=O)CNC(=O)[C@H](CO)NC(=O)[C@@H]1CSSC[C@H](N)C(=O)N2CCC[C@H]2C(=O)N[C@@H](Cc2c[nH]c3ccccc23)C(=O)N1)C(=O)O (H-CPWCSGRV-OH; disulfide 1-4)	–	–	–	–	Active	–
CC(C)[C@H](NC(=O)[C@H](CCCNC(=N)N)NC(=O)[C@H](C)NC(=O)[C@H](CO)NC(=O)[C@@H]1CSSC[C@H](N)C(=O)N2CCC[C@H]2C(=O)N[C@@H](Cc2c[nH]c3ccccc23)C(=O)N1)C(=O)O (H-CPWCSARV-OH; disulfide 1-4)	–	–	–	–	Active	–
CC(C)[C@H](NC(=O)[C@H](CCCNC(=N)N)NC(=O)[C@@H](NC(=O)[C@H](CO)NC(=O)[C@@H]1CSSC[C@H](N)C(=O)N2CCC[C@H]2C(=O)N[C@@H](Cc2c[nH]c3ccccc23)C(=O)N1)[C@@H](C)O)C(=O)O (H-CPWCSTRV-OH; disulfide 1-4)	–	inactive	26%	inactive	Active	inactive

Second part, led by results:

inhibition [1]	Activity [4]	percent of animals without neurodegeneration [1]	Compound	Activity [2]	inhibition [3]	Activity (Saccharomyces cerevisiae)
–	inactive	24%	CC(C)C[C@@H]1NC(=O)[C@H](C)NC(=O)[C@@H](N)CSSC[C@@H](C(=O)N[C@@H](CC(=O)O)C(=O)N2CCC[C@H]2C(=O)N[C@@H](Cc2c[nH]c3ccccc23)C(=O)N[C@@H](Cc2c[nH]c3ccccc23)C(=O)O)NC1=O (H-CALCDPWW-OH; disulfide 1-4)	inactive	Active	inactive
inactive	–	–	CC(C)C[C@H](NC(=O)[C@H](C)NC(=O)[C@H](C)N)C(=O)N[C@@H](CS)C(=O)N[C@@H](CC(=O)O)C(=O)N1CCC[C@H]1C(=O)N[C@@H](Cc1c[nH]c2ccccc12)C(=O)N[C@@H](Cc1c[nH]c2ccccc12)C(=O)O (H-AALCDPWW-OH)	–	–	–

From ChEMBL document CHEMBL1212724, “Rapid selection of cyclic peptides that reduce alpha-synuclein toxicity in yeast and animal models” (Nat Chem Biol, 2009)
